Assay results from ChEMBL document CHEMBL4428107 (Bioorg Med Chem, 2016).
Several values for one entry are separate records, joined by “and”; a condition that tells them apart may be missing. Equal entries are not always repeated. Activity calls are given as the source filed them. No cut-off for these calls is given here.

Experiments:
[1] = test system: MCF7; assay: Antiproliferative activity against human MCF7 cells assessed as reduction in cell viability after 72 hrs by MTS-PMS assay; settings: MCF7, 72 h
[2] = target: Histone deacetylase 3/Nuclear receptor corepressor 2 (HDAC3/NCoR2) (Homo sapiens, UniProt O15379); assay: Inhibition of recombinant full length C-terminal His-tagged human HDAC3/GST-tagged human Ncor2 (395 to 489 residues) expressed in baculovirus expression system using fluorogenic substrate by fluorescence assay
Outline: (§1)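 Outsourced HDAC isozyme panel run under proprietary protocols. Each compound was tested at 10 μM and 5 μM, using HDAC substrate 3 at 10 μM, with fluorescence read-out. […] IC50 range was bracketed from % inhibition at the two concentrations.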

[3] = target: Histone deacetylase 5 (Homo sapiens, UniProt Q9UQL6); assay: Inhibition of recombinant C-terminal His-tagged human HDAC5 catalytic domain (656 to 1122 residues) expressed in baculovirus expression system using fluorogenic substrate by fluorescence assay
Outline: (§2)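 Outsourced HDAC isozyme panel run under proprietary protocols. Each compound was tested at 10 μM and 5 μM, using Class 2a HDAC substrate at 2 μM, with fluorescence read-out. […] IC50 range was bracketed from % inhibition at the two concentrations.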

[4] = Antiproliferative activity against human PBMC assessed as reduction in cell viability after 70 hrs by Quanti-blue assay; assay type: cell-based
Outline: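 QB fluorescence viability assay; hPBMCs purified by density centrifugation from purchased human blood, stored frozen, resuspended in RPMI-1640 with 10% heat-inactivated FBS, HEPES, pyruvate, non-essential amino acids and BME; seeded at 10^6 cells/mL. Compounds at 50 μM, 70 h plus 2 h with detection reagent; λex 530/λem 590 nm. Three independent repeats.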

[5] = target: Histone deacetylase 11 (Homo sapiens, UniProt Q96DB2); assay: Inhibition of full length recombinant human HDAC11 expressed in baculovirus expression system using fluorogenic substrate by fluorescence assay; outline: as §2
[6] = target: T1, Histone deacetylase 2 (Homo sapiens, UniProt Q92769); assay: Inhibition of recombinant full length C-terminal His-tagged human HDAC2 expressed in baculovirus expression system using fluorogenic substrate by fluorescence assay
[7] = target: T1, Histone deacetylase 2; assay: Inhibition of full length recombinant human HDAC2 expressed in baculovirus expression system using fluorogenic peptide RHKK(Ac) as substrate by fluorescence assay
[8] = test system: HCT-116; assay: Antiproliferative activity against human HCT116 cells assessed as reduction in cell viability after 72 hrs by MTS-PMS assay; assay type: functional
Outline: (§3)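 MTS-PMS viability test. Cells were seeded at 3,000/well and left 24 h at 37 °C, 5% CO2, then exposed to compound for 72 h. Screening was at 50 μM for HCT116 and MCF-7 and […], with final DMSO ≤1%. MTS:PMS was mixed 20:1, added for 3 h, and absorbance read at 490 nm. At least two independent runs were done, each in triplicate.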

[9] = Immunomodulatory activity in human TALL-104 cells assessed as effect on degranulation by measuring augmentation of CD3-stimulated anti-LAMP fluorescence at 100 uM preincubated for 30 mins followed by anti-LAMP addition and incubated for 50 mins in the dark by flow cytometric analysis relative to control; assay type: functional
[10] = target: Histone deacetylase 8 (Homo sapiens, UniProt Q9BY41); assay: Inhibition of recombinant full length C-terminal His-tagged human HDAC8 expressed in baculovirus expression system using fluorogenic substrate by fluorescence assay; outline: as §2
[11] = target: Protein deacetylase HDAC6 (Homo sapiens, UniProt Q9UBN7); assay: Inhibition of recombinant full length N-terminal GST-tagged human HDAC6 expressed in baculovirus expression system using fluorogenic substrate by fluorescence assay; outline: as §1
[12] = test system: MOLT-4; assay: Antiproliferative activity against human MOLT4 cells assessed as reduction in cell viability after 70 hrs by Quanti-blue assay; assay type: functional
Outline: (§4)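 Quanti-Blue viability kit. HuT-78 and Molt-4 cells were grown in RPMI-1640 and seeded at 10^5 cells/mL. Compounds were screened at 50 μM for 70 h, with detection reagent present for the final 2 h. Fluorescence was read at ex 530/em 590 nm. IC50 from dose-response came from linear regression. Three independent runs.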

[13] = target: Histone deacetylase 1 (Homo sapiens, UniProt Q13547); assay: Inhibition of recombinant full length C-terminal FLAG-tagged/C-terminal His-tagged human HDAC1 using fluorogenic substrate by fluorescence assay; outline: as §1
[14] = target: Histone deacetylase 7 (Homo sapiens, UniProt Q8WUI4); assay: Inhibition of recombinant N-terminal GST-tagged human HDAC7 (518 to end residues) expressed in baculovirus expression system using fluorogenic substrate by fluorescence assay; outline: as §2
[15] = test system: HuT78; assay: Antiproliferative activity against human HUT78 cells assessed as reduction in cell viability after 70 hrs by Quanti-blue assay; assay type: functional; outline: as §4
[16] = target: Histone deacetylase 4 (Homo sapiens, UniProt P56524); assay: Inhibition of recombinant C-terminal His-tagged/N-terminal GST-tagged human HDAC4 (627 to 1084 residues) expressed in baculovirus expression system using fluorogenic substrate by fluorescence assay; outline: as §2
[17] = test system: MDA-MB-231; assay: Antiproliferative activity against human MDA-MB-231 cells assessed as reduction in cell viability after 72 hrs by MTS-PMS assay; assay type: functional; settings: MDA-MB-231, 72 h; outline: as §3
[18] = target: Histone deacetylase 9 (Homo sapiens, UniProt Q9UKV0); assay: Inhibition of recombinant C-terminal His-tagged human HDAC9 (604 to 1066 residues) expressed in baculovirus expression system using fluorogenic substrate by fluorescence assay; outline: as §2
[19] = target: Polyamine deacetylase HDAC10 (Homo sapiens, UniProt Q969S8); assay: Inhibition of recombinant N-terminal FLAG-tagged human HDAC10 (2 to 631 residues) expressed in baculovirus expression system using fluorogenic substrate by fluorescence assay; outline: as §1
[20] = target: NAD-dependent protein deacetylase sirtuin-1 (Homo sapiens) (UniProt Q96EB6); assay: Inhibition of SIRT1 (unknown origin) at 5 uM
[21] = target: DNA (cytosine-5)-methyltransferase 1 (Homo sapiens) (UniProt P26358); assay: Inhibition of DNMT1 (unknown origin) at 5 uM
[22] = target: NAD-dependent protein deacetylase sirtuin-2 (Homo sapiens) (UniProt Q8IXJ6); assay: Inhibition of SIRT2 (unknown origin) at 5 uM
[23] = target: NAD-dependent protein deacylase sirtuin-5, mitochondrial (Homo sapiens) (UniProt Q9NXA8); assay: Inhibition of SIRT5 (unknown origin) at 5 to 10 uM
[24] = target: T2, DNMT3A2/3L complex (Homo sapiens) (UniProt Q9Y6K1+Q9UJW3); assay: Inhibition of DNMT3A/3L (unknown origin) at 10 uM; assay type: protein-complex assay
[25] = target: NAD-dependent protein deacetylase sirtuin-1 (Homo sapiens) (UniProt Q96EB6); assay: Inhibition of SIRT1 (unknown origin) at 10 uM
[26] = target: NAD-dependent protein deacetylase sirtuin-3, mitochondrial (Homo sapiens) (UniProt Q9NTG7); assay: Inhibition of SIRT3 (unknown origin) at 5 uM
[27] = target: T3, DNMT3B-DNMT3L complex (Homo sapiens) (UniProt Q9UBC3+Q9UJW3); assay: Inhibition of DNMT3B/3L (unknown origin) at 10 uM; assay type: protein-complex assay
[28] = target: NAD-dependent protein deacetylase sirtuin-3, mitochondrial (Homo sapiens) (UniProt Q9NTG7); assay: Inhibition of SIRT3 (unknown origin) at 10 uM
[29] = target: T2, DNMT3A2/3L complex (Homo sapiens); assay: Inhibition of DNMT3A/3L (unknown origin) at 5 uM; assay type: protein-complex assay
[30] = target: NAD-dependent protein deacetylase sirtuin-2 (Homo sapiens) (UniProt Q8IXJ6); assay: Inhibition of SIRT2 (unknown origin) at 10 uM
[31] = target: DNA (cytosine-5)-methyltransferase 1 (Homo sapiens) (UniProt P26358); assay: Inhibition of DNMT1 (unknown origin) at 10 uM
[32] = target: T3, DNMT3B-DNMT3L complex (Homo sapiens); assay: Inhibition of DNMT3B/3L (unknown origin) at 5 uM; assay type: protein-complex assay

T1 sequence (Q92769 whole entry): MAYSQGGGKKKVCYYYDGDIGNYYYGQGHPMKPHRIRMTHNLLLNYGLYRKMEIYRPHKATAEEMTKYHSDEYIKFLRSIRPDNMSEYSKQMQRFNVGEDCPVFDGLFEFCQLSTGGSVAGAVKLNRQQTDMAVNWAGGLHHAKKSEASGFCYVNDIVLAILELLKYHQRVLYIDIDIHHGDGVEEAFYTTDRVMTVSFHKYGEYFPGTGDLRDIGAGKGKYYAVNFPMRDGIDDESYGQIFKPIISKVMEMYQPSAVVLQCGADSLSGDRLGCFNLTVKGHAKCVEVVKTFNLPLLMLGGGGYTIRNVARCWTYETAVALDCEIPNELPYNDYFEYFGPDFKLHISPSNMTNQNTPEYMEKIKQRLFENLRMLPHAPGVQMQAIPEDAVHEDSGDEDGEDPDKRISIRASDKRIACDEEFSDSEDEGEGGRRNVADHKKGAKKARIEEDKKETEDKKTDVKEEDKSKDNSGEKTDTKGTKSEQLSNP
Chain of Histone deacetylase 8 (Q9BY41 whole entry): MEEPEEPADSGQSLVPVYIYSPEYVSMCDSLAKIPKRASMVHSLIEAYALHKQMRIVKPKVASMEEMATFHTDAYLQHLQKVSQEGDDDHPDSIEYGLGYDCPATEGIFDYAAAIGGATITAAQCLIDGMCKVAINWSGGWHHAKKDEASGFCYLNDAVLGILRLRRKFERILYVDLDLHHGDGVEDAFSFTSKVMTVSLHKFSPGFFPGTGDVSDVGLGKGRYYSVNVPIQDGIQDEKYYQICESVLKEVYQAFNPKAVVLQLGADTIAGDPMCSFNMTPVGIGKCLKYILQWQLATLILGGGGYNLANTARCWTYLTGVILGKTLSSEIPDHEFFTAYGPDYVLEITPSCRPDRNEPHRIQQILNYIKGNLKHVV
Chain of NAD-dependent protein deacetylase sirtuin-1 (Homo sapiens) (Q96EB6 whole entry): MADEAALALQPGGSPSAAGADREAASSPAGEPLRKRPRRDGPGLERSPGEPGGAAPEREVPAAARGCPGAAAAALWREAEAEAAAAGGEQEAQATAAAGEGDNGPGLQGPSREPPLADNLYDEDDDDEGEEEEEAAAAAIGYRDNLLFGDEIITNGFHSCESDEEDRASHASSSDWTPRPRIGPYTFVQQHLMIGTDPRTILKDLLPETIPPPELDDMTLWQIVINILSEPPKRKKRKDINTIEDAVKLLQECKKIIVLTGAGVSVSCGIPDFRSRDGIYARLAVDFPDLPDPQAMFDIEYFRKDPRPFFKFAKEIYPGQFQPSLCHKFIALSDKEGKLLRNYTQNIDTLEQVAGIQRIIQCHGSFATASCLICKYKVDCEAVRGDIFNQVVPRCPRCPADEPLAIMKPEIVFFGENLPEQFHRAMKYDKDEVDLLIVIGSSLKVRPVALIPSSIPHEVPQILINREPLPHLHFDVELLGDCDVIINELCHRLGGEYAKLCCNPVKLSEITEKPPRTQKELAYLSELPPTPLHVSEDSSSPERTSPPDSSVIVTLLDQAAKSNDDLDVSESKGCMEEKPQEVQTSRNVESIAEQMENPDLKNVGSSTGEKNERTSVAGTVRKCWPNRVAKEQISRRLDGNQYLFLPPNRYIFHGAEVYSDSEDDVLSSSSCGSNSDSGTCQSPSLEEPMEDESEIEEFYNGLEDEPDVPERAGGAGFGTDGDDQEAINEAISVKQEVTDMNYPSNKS
Chain of Histone deacetylase 4 (P56524 whole entry, the tested form may be a part): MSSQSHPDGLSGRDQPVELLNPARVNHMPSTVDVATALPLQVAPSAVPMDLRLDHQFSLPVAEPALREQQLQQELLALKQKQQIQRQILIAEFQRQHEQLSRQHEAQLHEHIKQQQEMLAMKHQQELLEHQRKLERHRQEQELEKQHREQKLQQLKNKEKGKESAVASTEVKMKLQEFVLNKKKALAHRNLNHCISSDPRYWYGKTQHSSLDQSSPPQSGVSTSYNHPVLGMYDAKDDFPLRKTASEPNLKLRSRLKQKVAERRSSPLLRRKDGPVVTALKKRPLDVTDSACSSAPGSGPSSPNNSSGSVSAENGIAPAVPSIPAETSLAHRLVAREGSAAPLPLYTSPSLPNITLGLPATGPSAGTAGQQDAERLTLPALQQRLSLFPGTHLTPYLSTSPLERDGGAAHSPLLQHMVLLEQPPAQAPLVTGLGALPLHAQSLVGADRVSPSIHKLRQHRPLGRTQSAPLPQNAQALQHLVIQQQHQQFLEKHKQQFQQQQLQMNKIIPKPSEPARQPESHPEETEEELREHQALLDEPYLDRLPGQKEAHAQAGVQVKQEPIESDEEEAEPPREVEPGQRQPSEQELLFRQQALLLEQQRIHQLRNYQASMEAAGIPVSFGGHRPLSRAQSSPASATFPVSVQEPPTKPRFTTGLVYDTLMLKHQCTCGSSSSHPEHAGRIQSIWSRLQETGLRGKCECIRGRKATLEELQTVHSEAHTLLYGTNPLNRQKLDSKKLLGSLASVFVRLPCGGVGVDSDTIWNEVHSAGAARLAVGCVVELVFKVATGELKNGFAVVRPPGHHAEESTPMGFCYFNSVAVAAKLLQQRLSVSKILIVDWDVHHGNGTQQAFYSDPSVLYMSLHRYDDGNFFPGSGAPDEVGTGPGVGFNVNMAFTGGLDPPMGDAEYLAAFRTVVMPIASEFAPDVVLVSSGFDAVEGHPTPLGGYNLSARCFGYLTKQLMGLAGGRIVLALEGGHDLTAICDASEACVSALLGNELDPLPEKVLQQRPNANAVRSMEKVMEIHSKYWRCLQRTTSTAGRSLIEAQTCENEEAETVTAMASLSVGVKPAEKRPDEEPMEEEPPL
Chain of NAD-dependent protein deacetylase sirtuin-2 (Homo sapiens) (Q8IXJ6 whole entry): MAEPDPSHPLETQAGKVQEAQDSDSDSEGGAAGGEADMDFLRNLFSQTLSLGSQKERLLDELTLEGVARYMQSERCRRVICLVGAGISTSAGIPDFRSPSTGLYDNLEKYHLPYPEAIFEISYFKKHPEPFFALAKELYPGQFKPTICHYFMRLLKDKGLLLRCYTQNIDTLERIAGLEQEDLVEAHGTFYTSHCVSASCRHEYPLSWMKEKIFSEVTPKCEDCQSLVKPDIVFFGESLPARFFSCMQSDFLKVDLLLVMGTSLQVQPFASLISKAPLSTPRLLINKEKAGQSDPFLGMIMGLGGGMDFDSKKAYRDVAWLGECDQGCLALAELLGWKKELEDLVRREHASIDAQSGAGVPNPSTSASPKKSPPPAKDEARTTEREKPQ
Chain of NAD-dependent protein deacetylase sirtuin-3, mitochondrial (Homo sapiens) (Q9NTG7 whole entry): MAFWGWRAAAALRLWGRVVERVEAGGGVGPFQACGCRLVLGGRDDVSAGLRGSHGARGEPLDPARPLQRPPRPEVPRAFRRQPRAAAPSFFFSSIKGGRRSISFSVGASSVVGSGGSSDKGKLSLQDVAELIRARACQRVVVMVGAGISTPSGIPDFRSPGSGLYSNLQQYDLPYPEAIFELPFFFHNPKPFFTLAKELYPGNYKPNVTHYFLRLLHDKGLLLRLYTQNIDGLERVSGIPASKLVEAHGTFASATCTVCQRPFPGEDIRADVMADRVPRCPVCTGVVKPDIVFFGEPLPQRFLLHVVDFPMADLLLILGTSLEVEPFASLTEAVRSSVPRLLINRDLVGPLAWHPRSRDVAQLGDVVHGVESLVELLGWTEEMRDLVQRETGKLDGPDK
Chain of Histone deacetylase 9 (Q9UKV0 whole entry, the tested form may be a part): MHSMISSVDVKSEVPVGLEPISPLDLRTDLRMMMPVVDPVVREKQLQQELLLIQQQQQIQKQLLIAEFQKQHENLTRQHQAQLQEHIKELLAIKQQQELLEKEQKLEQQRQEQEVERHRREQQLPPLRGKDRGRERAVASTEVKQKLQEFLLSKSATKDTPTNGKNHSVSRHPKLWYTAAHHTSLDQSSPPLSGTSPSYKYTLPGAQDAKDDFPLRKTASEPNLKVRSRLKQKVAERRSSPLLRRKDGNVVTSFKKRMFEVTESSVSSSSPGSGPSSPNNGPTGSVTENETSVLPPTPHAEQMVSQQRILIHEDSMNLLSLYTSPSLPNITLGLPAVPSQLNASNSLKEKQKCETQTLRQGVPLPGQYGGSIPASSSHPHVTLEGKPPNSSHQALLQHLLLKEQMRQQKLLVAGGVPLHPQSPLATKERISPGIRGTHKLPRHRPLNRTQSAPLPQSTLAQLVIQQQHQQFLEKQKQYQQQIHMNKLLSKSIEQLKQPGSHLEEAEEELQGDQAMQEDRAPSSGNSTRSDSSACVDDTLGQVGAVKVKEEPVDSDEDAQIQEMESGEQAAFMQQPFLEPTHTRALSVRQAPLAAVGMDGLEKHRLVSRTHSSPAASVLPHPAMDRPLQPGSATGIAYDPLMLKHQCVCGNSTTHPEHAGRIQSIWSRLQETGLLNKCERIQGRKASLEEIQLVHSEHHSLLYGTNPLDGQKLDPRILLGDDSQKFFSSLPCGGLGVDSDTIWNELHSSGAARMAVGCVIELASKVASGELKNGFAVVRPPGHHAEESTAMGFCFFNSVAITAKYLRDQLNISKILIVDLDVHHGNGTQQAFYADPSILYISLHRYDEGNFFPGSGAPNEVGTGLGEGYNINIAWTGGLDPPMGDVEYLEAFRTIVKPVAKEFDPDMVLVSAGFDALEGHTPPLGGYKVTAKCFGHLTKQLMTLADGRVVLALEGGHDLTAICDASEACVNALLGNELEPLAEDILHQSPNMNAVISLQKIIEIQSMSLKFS
Chain of Histone deacetylase 11 (Q96DB2 whole entry): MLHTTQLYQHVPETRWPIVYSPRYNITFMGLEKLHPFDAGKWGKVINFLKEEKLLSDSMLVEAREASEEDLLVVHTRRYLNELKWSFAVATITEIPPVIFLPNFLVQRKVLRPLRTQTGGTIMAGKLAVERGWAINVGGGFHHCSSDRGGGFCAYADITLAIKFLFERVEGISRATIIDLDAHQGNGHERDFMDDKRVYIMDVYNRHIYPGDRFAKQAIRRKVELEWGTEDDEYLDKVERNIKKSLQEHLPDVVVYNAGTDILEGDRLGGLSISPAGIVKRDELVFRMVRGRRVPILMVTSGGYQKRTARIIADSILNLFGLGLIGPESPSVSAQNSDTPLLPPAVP

SMILES	GI50 [1]	IC50 [2]	IC50 [3]	GI50 at 70 h [4]	IC50 [5]	IC50 [6]	IC50 [7]	Activity [9]	IC50 [10]	IC50 [11]	IC50 [13]	IC50 [14]	GI50 ([15]; Homo sapiens, HuT78, 70 h)	IC50 [16]	GI50 [17]	IC50 [18]	IC50 [19]	also measured
O=C(CCCC(=O)NCCc1ccccc1)NO	> 50 µM	5 to 10 µM	> 10 µM	> 50 µM	5 to 10 µM	5 to 10 µM	> 1 µM	113%	5 to 10 µM	< 5 µM	5 to 10 µM	> 10 µM	> 50 µM	5 to 10 µM	> 50 µM	5 to 10 µM	5 to 10 µM	GI50 ([8]; Homo sapiens, HCT-116, 72 h): > 50 µM; GI50 ([12]; Homo sapiens, MOLT-4, 70 h): > 50 µM
CCOC(=O)NCCCC(=O)NCCc1ccccc1	> 50 µM	5 to 10 µM	5 to 10 µM	> 50 µM	5 to 10 µM	5 to 10 µM	> 1 µM	77%	5 to 10 µM	5 to 10 µM	5 to 10 µM	5 to 10 µM	> 50 µM	5 to 10 µM	> 50 µM	5 to 10 µM	5 to 10 µM	inhibition [20]: inactive; inhibition [21]: inactive; inhibition [22]: inactive; inhibition [23]: inactive; inhibition [24]: inactive; inhibition [25]: inactive; inhibition [26]: inactive; GI50 [8]: > 50 µM and 17.2 µM; inhibition [27]: inactive; inhibition [28]: inactive; inhibition [29]: inactive; GI50 [12]: > 50 µM and 7.8 µM; inhibition [30]: inactive; inhibition [31]: inactive; inhibition [32]: inactive; GI50 [15]: 36 µM
